Reference: ChEMBL document CHEMBL1125445, “Bis(maltolato)oxovanadium(IV) is a potent insulin mimic” (J Med Chem, 1992)

Columns and labels:
Assay type in all cases: functional, organism-based
[1] = species on record: Rattus norvegicus; experiment: Decrease in plasma triglyceride (mM) of Male Wistar ratsrecieved an equivalent volume of isotonic saline (C control group)
In short: (§1)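 Wistar males, with STZ diabetes from 60 mg/kg i.v. in saline or saline-injected controls. Treated groups got the compound ad libitum in drinking water (1.58 mM) and untreated groups got tap water. Plasma was taken after 4 weeks by centrifuging blood at 20000g for 10 min at 4 °C and kept at -70 °C until assay. Reported as mean ± SEM, with ANOVA then Newman-Keuls.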

[2] = species on record: Rattus norvegicus; experiment: Decrease in plasma triglyceride (mM) of male Wistar rats control treated (CT) group (number of rats = 11) which received compound dissolved in tap water; in short: as §1
[3] = system: Rattus norvegicus; experiment: Decrease in plasma triglyceride (mM)in male Wistar rats diabetic (D) group (number of rats = 11) where the diabetic state was induced by intravenous administration of streptozocin (STZ) at 60 mg/kg; set-up: dose 60 mg/kg; in short: as §1
[4] = species on record: Rattus norvegicus; experiment: Decrease in weight of Male Wistar ratsrecieved an equivalent volume of isotonic saline (C control group)
In short: (§2)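 Male Wistar rats housed 2–3 per cage on a 12 h light/dark cycle with free food and water. Diabetes was induced by i.v. streptozocin, 60 mg/kg in 0.9% NaCl, and controls got saline. Treated groups drank the compound at 1.58 mM in tap water. Body weight was recorded daily and reported at week 4 as mean ± SEM, with ANOVA/Newman-Keuls.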

[5] = species on record: Rattus norvegicus; experiment: Decrease in weight of male Wistar rats control treated (CT) group (number of rats = 11) which received compound dissolved in tap water; in short: as §2
[6] = system: Rattus norvegicus; experiment: Decrease in weight(g)in male Wistar rats diabetic (D) group (number of rats = 11) where the diabetic state was induced by intravenous administration of streptozocin (STZ) at 60 mg/kg; set-up: dose 60 mg/kg; in short: as §2
[7] = species on record: Rattus norvegicus; experiment: Decrease weight(g) in male Wistar rats diabetic treated (DT) group (number of rats = 12) which received compound dissolved in tap water; in short: as §2
[8] = system: Rattus norvegicus; experiment: Decrease in plasma glucose (mM)in male Wistar rats diabetic (D) group (number of rats = 11) where the diabetic state was induced by intravenous administration of streptozocin (STZ) at 60 mg/kg; set-up: dose 60 mg/kg; in short: as §1
[9] = species on record: Rattus norvegicus; experiment: Decrease in plasma insulin (microUnits/mL) of Male Wistar ratsrecieved an equivalent volume of isotonic saline (C control group); in short: as §1
[10] = species on record: Rattus norvegicus; experiment: Decrease in fluid (mL/rat/day)-intake in male Wistar rats diabetic treated (DT) group (number of rats = 12) which received compound dissolved in tap water
In short: (§3)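 Male Wistar rats; diabetes induced by a single tail-vein injection of streptozocin, 60 mg/kg in 0.9% NaCl, and non-diabetic rats got saline. Treated groups drank the compound in tap water (1.58 mM), and untreated groups drank tap water. Food and fluid intake per 24 h per cage was divided by rats per cage. Values at week 4, mean ± SEM, ANOVA/Newman-Keuls.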

[11] = system: Rattus norvegicus; experiment: Decrease in fluid (mL/rat/day)-intake-in male Wistar rats diabetic (D) group (number of rats = 11) where the diabetic state was induced by intravenous administration of streptozocin (STZ) at 60 mg/kg; set-up: dose 60 mg/kg; in short: as §3
[12] = species on record: Rattus norvegicus; experiment: Decrease in fluid intake of Male Wistar ratsrecieved an equivalent volume of isotonic saline (C control group); in short: as §3
[13] = species on record: Rattus norvegicus; experiment: Decrease in fluid intake of male Wistar rats control treated (CT) group (number of rats = 11) which received compound dissolved in tap water; in short: as §3
[14] = species on record: Rattus norvegicus; experiment: Decrease food (g/rat/day) intake in male Wistar rats diabetic treated (DT) group (number of rats = 12) which received compound dissolved in tap water; in short: as §3
[15] = species on record: Rattus norvegicus; experiment: Decrease in food intake of male Wistar rats control treated (CT) group (number of rats = 11) which received compound dissolved in tap water; in short: as §3
[16] = species on record: Rattus norvegicus; experiment: Decrease in food intake of Male Wistar ratsrecieved an equivalent volume of isotonic saline (C control group); in short: as §3
[17] = species on record: Rattus norvegicus; experiment: Decrease in plasma cholesterol (mM) in male Wistar rats diabetic treated (DT) group (number of rats = 12) which received compound dissolved in tap water; in short: as §1
[18] = species on record: Rattus norvegicus; experiment: Decrease in plasma cholesterol (mM) of Male Wistar ratsrecieved an equivalent volume of isotonic saline (C control group); in short: as §1
[19] = species on record: Rattus norvegicus; experiment: Decrease in plasma cholesterol (mM) of male Wistar rats control treated (CT) group (number of rats = 11) which received compound dissolved in tap water; in short: as §1
[20] = system: Rattus norvegicus; experiment: Decrease in plasma cholesterol (mM)in male Wistar rats diabetic (D) group (number of rats = 11) where the diabetic state was induced by intravenous administration of streptozocin (STZ) at 60 mg/kg; set-up: dose 60 mg/kg; in short: as §1
[21] = species on record: Rattus norvegicus; experiment: Decrease in plasma glucose (mM) in male Wistar rats diabetic treated (DT) group (number of rats = 12) which received compound dissolved in tap water; in short: as §1
[22] = species on record: Rattus norvegicus; experiment: Decrease in plasma glucose (mM) of Male Wistar ratsrecieved an equivalent volume of isotonic saline (C control group); in short: as §1
[23] = species on record: Rattus norvegicus; experiment: Decrease in plasma glucose (mM) of male Wistar rats control treated (CT) group (number of rats = 11) which received compound dissolved in tap water; in short: as §1
[24] = species on record: Rattus norvegicus; experiment: Decrease in plasma insulin (microUnits/mL) of male Wistar rats control treated (CT) group (number of rats = 11) which received compound dissolved in tap water; in short: as §1
[25] = system: Rattus norvegicus; experiment: Decrease in plasma insulin (microUnits/mL) in male Wistar rats diabetic (D) group (number of rats = 11) where the diabetic state was induced by intravenous administration of streptozocin (STZ) at 60 mg/kg; set-up: dose 60 mg/kg; in short: as §1
[26] = species on record: Rattus norvegicus; experiment: Decrease in plasma insulin (microUnits/mL) in male Wistar rats diabetic treated (DT) group (number of rats = 12) which received compound dissolved in tap water; in short: as §1
[27] = species on record: Rattus norvegicus; experiment: Decrease in plasma triglyceride (mM) in male Wistar rats diabetic treated (DT) group (number of rats = 12) which received compound dissolved in tap water; in short: as §1
[28] = system: Rattus norvegicus; experiment: Decrease in food (g/rat/day)in take in male Wistar rats diabetic (D) group (number of rats = 11) where the diabetic state was induced by intravenous administration of streptozocin (STZ) at 60 mg/kg; set-up: dose 60 mg/kg; in short: as §3

BIS(MALTOLATO)OXOVANADIUM(IV)
Plasma triglyceride [1]: 1.8 mM | Plasma triglyceride [2]: 2.1 mM | Plasma triglyceride [3]: 2.7 mM | WEIGHT [4]: 404 g | WEIGHT [5]: 391 g | WEIGHT [6]: 349 g | WEIGHT [7]: 311 g | Plasma glucose [8]: 13.9 mM | Plasma insulin [9]: 35.6 uUnits ml-1 | Fluid (ml rat-1 day-1) [10]: 52 | Fluid (ml rat-1 day-1) [11]: 264 | Fluid (ml rat-1 day-1) [12]: 59 | Fluid (ml rat-1 day-1) [13]: 43 | Food (g rat-1 day-1) [14]: 37.9 | Food (g rat-1 day-1) [15]: 28.8 | Food (g rat-1 day-1) [16]: 28.3 | Plasma cholesterol [17]: 1.6 mM | Plasma cholesterol [18]: 1.4 mM | Plasma cholesterol [19]: 1.7 mM | Plasma cholesterol [20]: 2.4 mM | Plasma glucose [21]: 7 mM | Plasma glucose [22]: 4 mM | Plasma glucose [23]: 4.1 mM | Plasma insulin [24]: 21.6 uUnits ml-1 | Plasma insulin [25]: 22 uUnits ml-1 | Plasma insulin [26]: 21.9 uUnits ml-1 | Plasma triglyceride [27]: 1.9 mM | Food (g rat-1 day-1) [28]: 63.5
